PMI act: phosphomannose isomerase (human) activation. P34949. purified human PMI, coupled resazurin fluorescence, 20 min; active compounds read high; 1 = vehicle control, 0 substrate-free wells. activation factor at 20 µM. 190,000 compounds, 0.005% hits;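 active = activation factor of 2 or more at 20 µM, relative to plate controls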
PMI act hi M6P: PMI (human) activation, high substrate; P34949; coupled PMI enzyme assay, resazurin fluorescence, 20 min; active compounds read high; 1 = untreated enzyme, 0 = substrate-free blank; activation factor at 20 µM; 190,000 compounds, 0.34% hits; AID 1216;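 active = activation factor of 2 or more at 20 µM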
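Test system: human phosphomannose isomerase with PGI, G6PDH, diaphorase coupling enzymes / Doses: 20 µM compound, 1% DMSO / Times: enzyme reaction with compound 20 min at room temperature / Measured by: Diaphorase-driven resazurin-to-resorufin fluorescence, excitation 544, emission 590 nm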
WT yeast gro inh: growth inhibition of WT yeast, mitochondrial fusion screen; mitochondrial fusion phenotypic screen, WT strain; inhibition, % at 10 µM; 190,000 compounds, 2.1% hits; in the data active = inhibition above about 58%; tested in S. cerevisiae
Rad51 HR inh: blocks human Rad51 in homologous recombination; Q06609; inhibition, % at 10 µM; AID 1385; 200,000 compounds, 0.085% hits; hRad51 DNA strand exchange, fluorescence dequenching;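 active = inhibition above 40% at the single screening dose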;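 also: 0% = DMSO control wells and 100% = blanks with heterologous ssDNA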
Target sequence (Q06609 whole entry, looked up): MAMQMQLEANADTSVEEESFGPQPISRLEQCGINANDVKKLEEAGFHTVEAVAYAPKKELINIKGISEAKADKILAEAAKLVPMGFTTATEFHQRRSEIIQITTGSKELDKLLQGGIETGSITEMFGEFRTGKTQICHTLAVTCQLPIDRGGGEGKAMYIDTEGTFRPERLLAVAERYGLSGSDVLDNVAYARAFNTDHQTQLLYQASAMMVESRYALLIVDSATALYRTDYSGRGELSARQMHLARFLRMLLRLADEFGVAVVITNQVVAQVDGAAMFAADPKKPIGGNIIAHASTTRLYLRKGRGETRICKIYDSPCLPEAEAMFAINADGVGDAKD
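Test system: preformed human Rad51 ssDNA filaments; also added: Donor/quencher-labelled 47-bp dsDNA substrate; doses: 10 µM final, single point; times: 37 °C 15-min filament assembly, 30-min compound preincubation, 15-min exchange; detection: FRET fluorescence dequenching, excitation 485 nm, emission 520 nm; read-out basis: Fluorescence-based percent inhibition, control- and blank-normalised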
m-calpain inh: calpain II (pig) inhibition; purified calpain II, fluorogenic peptide substrate, 30 min; inhibition, % at 16 µM; 220,000 compounds, 0.37% hits;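 active = inhibition above about 50%, limit read from the data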
Lmaj promast: Leishmania major promastigote growth inhibition; Leishmania major promastigotes, resazurin fluorescence viability; inhibition, % at 10 µM; 200,000 compounds, 9% hits; AID 1063; in the data active = inhibition above about 50%;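 also: promastigotes grown with compound for 44 hours at 28 °C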
The depositor's hits bear a star; i = inactive; · = not tested or not shown. Rows were chosen to be rich in hits. Some 9.8% of all compounds tested hit in one or more screens of this group.

SMILES | PMI act | PMI act hi M6P | WT yeast gro inh | Rad51 HR inh | m-calpain inh | Lmaj promast
O=C(CSc1cccc[n+]1[O-])c1cc(Cl)ccc1Cl | 1 | 1.1 | 9 | 5 | 70* | 99*
CCOC(=O)C1=C(C)Nc2nnnn2C1c1ccc(OC)c(Br)c1 (centres undefined) | 1 | 1 | 9 | 8 | 4 | 91*
CN1C(=O)C(CC(=O)O)S/C1=N\N=C\c1ccc(O)cc1O (centres undefined) | · | · | · | 1 | 22 | ·
O=C(Nc1cc(S(=O)(=O)N2CCCC2)ccc1OCC(F)(F)F)c1ccccc1F | 1 | 1 | 3 | · | -16 | -5
COc1ccc(-c2c[n+]3c4n2CCCCC4=C(c2ccccc2)C3)cc1 | 1.1 | 1.1 | -10 | · | i | 100*
Cc1ccc(SC(C)C(=O)Nc2ccccc2-c2ccccc2)cc1 (centres undefined) | 0.9 | 1 | 78* | · | 13 | 16
COc1ccc(CNC(=O)c2cc(-c3ccncc3)nc3c(C)cc(C)cc23)cc1OC | 1 | 1 | 3 | 13 | -152 | 20
CC(=O)Nc1c(C)ccc(S(N)(=O)=O)c1C | 1.1 | 1 | -4 | 5 | -17 | -7
CC(=O)c1ccc(OCC(O)CN2CC(C)OC(C)C2)cc1 (centres undefined) | 1.1 | 1.2 | -10 | -4 | -17 | 37
CCOC(=O)C1=C(N)n2c(s/c(=C\c3ccncc3)c2=O)=C(C(=O)OCC)C1c1ccncc1 (centres undefined) | · | · | -12 | 1 | -95 | 52*
CCN(CC)S(=O)(=O)c1ccc(N2CCCC2)c(NS(=O)(=O)c2ccc(OC)cc2)c1 | 1 | 1 | -2 | -2 | 6 | 20
O=C(Nc1ccc(Cl)cc1)N1CCCN(Cc2ccc(F)cc2)C1 | 0.8 | 0.8 | · | 4 | 5 | 92*
Nc1cc(N)nc(SCC(=O)N2CCN(S(=O)(=O)c3ccccc3)CC2)n1 | · | · | · | -2 | -8 | ·
Cc1ccccc1S(=O)(=O)N(CC(O)CN1C(=O)NC(C)(C)C1=O)c1ccccc1 (centres undefined) | · | · | · | 5 | 10 | ·
CC(=O)Nc1ccc(S(=O)(=O)NCCOc2ccc(Cl)cc2C)cc1 | 0.9 | 1 | 21 | · | 10 | 0
COc1ccccc1NC(=O)c1ccc(NS(=O)(=O)c2ccc(F)c(F)c2F)cc1 | 1.2 | 1.2 | 2 | 1 | 2 | 66*
Cc1ccc(C(=O)Nc2nc(-c3ccccn3)cs2)o1 | · | · | · | -10 | -28 | ·
CC(=O)C1=C(S(=O)(=O)c2ccc(C)cc2)CS(=O)(=O)C1 | 0.5 | 0.6 | 3 | 1 | 6 | 5
Cc1cc(C)nc(N(C#N)CCOc2ccc(Cl)cc2)n1 | 1.1 | 1.1 | 0 | -3 | -2 | -2
CCNc1nc(NCC)n2c(SC(C(=O)Nc3cc(C)ccc3OC)c3ccccc3)nnc2n1 (centres undefined) | 0.8 | 0.8 | -17 | -1 | 13 | 89*
O=C1C2C3c4ccccc4C(c4ccccc43)C2C(=O)N1c1cccnc1 (centres undefined) | 1 | 1.1 | 1 | 7 | 16 | 51*
Cc1cc(C)c2c(N)c(C(=O)N3CCN(c4ncccn4)CC3)sc2n1 | 1.5 | 2* | -9 | 4 | -172 | -10
CCCNCc1cc(Cl)c(OCC)c(Cl)c1 | 1.1 | 1.1 | -20 | 3 | -19 | -2
N=c1sccn1CC(=O)N1N=C(c2ccc(Cl)cc2)CC1c1ccco1 (centres undefined) | 1 | 0.9 | -4 | 4 | 5 | 63*
O=C(CSc1nnc(-c2ccco2)o1)c1ccc(O)cc1O | 1.1 | 1 | -1 | 2 | -11 | 3
SMILES | PMI act | PMI act hi M6P | WT yeast gro inh | Rad51 HR inh | m-calpain inh | Lmaj promast
CCO[C@@H]1OC(C(=O)NCc2ccccc2)=C[C@H](C2CCCCC2)[C@H]1CCCO | 0.8 | 0.8 | 7 | -4 | 18 | 51*
O=C(Oc1cccc2c(O)cccc12)c1ccccc1 | 0.7 | 0.8 | 60* | -4 | 5 | 13
COc1ccc2[nH]c(C)c(CCNC(=S)Nc3ccccc3C)c2c1 | 0.9 | 1 | 11 | · | -17 | 8
O=C(CCN1C(=O)C2C3C=CC(C3)C2C1=O)N1CCN(c2cccc(Cl)c2)CC1 (centres undefined) | 0.9 | 0.9 | -10 | · | 0 | 56*
CC(C)N(CC#CCC(O)(c1ccccc1)c1ccccc1)C(C)C | 1 | 1 | -5 | 7 | 14 | 88*
COc1cccc2cc(C(C)N(CCCN3CCOCC3)C(=S)Nc3c(C)cccc3C)oc12 (centres undefined) | 1 | 1 | 5 | 4 | -13 | 53*
CN(C)C(=S)N=Nc1[nH]c2ccccc2c1O | 1 | 0.8 | 2 | 5 | 28 | 97*
N#Cc1ccccc1NC(=O)CSC1=Nc2ccccc2C2CC=NN12 (centres undefined) | 1 | 1 | 19 | -4 | -3 | 17
O=C(Nc1ccccc1)c1sccc1Oc1ccc([N+](=O)[O-])cc1F | 1.1 | 1.1 | 13 | 6 | -24 | 84*
CC(C)OCCCN1C(=O)c2[nH]nc(-c3ccccc3O)c2C1c1cccc(Cl)c1 (centres undefined) | 0.9 | 0.9 | 9 | -5 | -35 | 70*
COCCOC(=O)C1=C(C)NC(=O)N(C(C)=O)C1c1ccc(Cl)cc1 (centres undefined) | 0.9 | 0.8 | -11 | 12 | -25 | 88*
O=C(NC1CCCC1)c1ccc(CSCc2ccccc2F)o1 | 1 | 1.1 | 2 | -7 | -14 | 89*
COc1ccccc1CNc1ncnc2nc[nH]c12 | 1 | 1 | -23 | -5 | 1 | -2
NC(=S)N/N=C\c1ccc(-c2cccc(Cl)c2Cl)o1 | 1.3 | 1.5 | 31 | -1 | 12 | 100*
CC(=O)c1cccc(Nc2cc(C)nc3ccc(C)cc23)c1 | · | · | · | -9 | 35 | ·
CC1CCCCC1NC(=O)C(Cc1ccccc1)NS(=O)(=O)c1cccs1 (centres undefined) | 1 | 1 | 10 | -6 | 27 | 58*
COc1ccc(N(C(C)C(=O)N2CCC(Cc3ccccc3)CC2)S(C)(=O)=O)cc1 (centres undefined) | 0.9 | 0.9 | 9 | 3 | 30 | 6
CNC(=S)NNC(=O)c1cc(C(C)(C)C)nn1Cc1ccc(F)cc1 | · | · | · | -4 | 16 | ·
CCNC(=S)N/N=C1\CCCCc2ccccc21 | 1.1 | 1.1 | 65 | 0 | 7 | -3
O=C(NCCN1CCOCC1)c1ccc2c(c1)N(Cc1ccccc1F)C(=O)c1ccccc1S2 | 1 | 0.9 | 19 | -6 | -33 | 100*

Screens (PubChem)
